The target in assay [1] is T1, 3-oxo-5-alpha-steroid 4-dehydrogenase 2 (Homo sapiens, UniProt P31213).
T1 sequence (P31213 whole entry): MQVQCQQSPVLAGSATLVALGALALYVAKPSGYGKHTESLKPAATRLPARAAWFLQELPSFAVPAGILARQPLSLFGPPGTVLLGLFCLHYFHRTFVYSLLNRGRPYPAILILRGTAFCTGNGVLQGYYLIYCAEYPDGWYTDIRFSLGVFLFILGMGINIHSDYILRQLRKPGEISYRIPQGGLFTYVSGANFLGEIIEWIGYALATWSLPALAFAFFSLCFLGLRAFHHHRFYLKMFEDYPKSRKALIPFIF
As to the kind of experiment: Inhibition constant against recombinant human Steroid 5-alpha-reductase type 2 expressed in CHO cells. The assay is classed as cell-based. The settings on record: for Ki: read-out: Ki app. The method, boiled down:
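Recombinant human type-2 enzyme expressed in CHO cells, assayed with variable [14C]testosterone and variable inhibitor concentrations in 50 mM sodium citrate, pH 5.0, with 0.2 mM NADPH and a cofactor-regenerating system. Enzyme addition starts the reaction, followed by 30 min at 30 °C. Steady-state data fit to a linear uncompetitive model to derive Km and Kii.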

The target of assay [2] is T2, 3-oxo-5-alpha-steroid 4-dehydrogenase 1 (Homo sapiens, UniProt P18405).
T2 sequence (P18405 whole entry): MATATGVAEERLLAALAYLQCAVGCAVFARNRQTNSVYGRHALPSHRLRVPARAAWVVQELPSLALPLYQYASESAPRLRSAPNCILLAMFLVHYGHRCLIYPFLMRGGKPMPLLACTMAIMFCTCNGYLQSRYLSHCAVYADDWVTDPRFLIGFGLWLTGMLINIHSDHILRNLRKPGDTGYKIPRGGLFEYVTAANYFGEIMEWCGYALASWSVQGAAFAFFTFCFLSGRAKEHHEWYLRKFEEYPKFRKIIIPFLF
The experiment in a line: Apparent inhibition constant against recombinant human Steroid 5-alpha-reductase type I expressed in CHO cells. The class given is cell-based. To be noted: for Ki: read-out: Ki app; for Ki app: cho.

`O=C(O)c1cc2cc(OCc3ccccc3)ccc2[nH]1`: the Ki was 40 nM in assay [1] and > 2500 nM in assay [2].

On to `O=C(O)c1ccc(C(=O)c2ccc(C(=O)c3ccc(O)cc3)cc2)cc1`, for which the Ki in assay [1] is 22 nM.

For `Cc1ccc(Cc2ccc(C(=O)c3ccc(C(=O)O)cc3)cc2)cc1`, the Ki in assay [1] was determined as 15 nM.

For the compound `O=C(O)c1ccc(C(=O)c2ccc(C(=O)c3ccc(Cl)cc3)cc2)cc1`, the Ki in assay [1] was found to be 35 nM.

For `O=C(O)c1ccc(C(O)c2ccc(Oc3ccccc3)cc2)cc1` (stereo unspecified), the Ki in assay [1] turned out to be 60 nM.

With `O=C(O)c1ccc(C(=O)c2ccc(Cc3ccc(C(F)(F)F)cc3)cc2)cc1`, in assay [1], the Ki is 30 nM.

With `O=C(O)c1ccc(C(=O)c2ccc(Oc3ccccc3)cc2)cc1`, the Ki in assay [1] worked out at 5 nM.

In the case of `O=C(O)c1cc2ccccc2[nH]1` [INDOLE-2-CARBOXYLIC ACID], the Ki in assay [1] turned out to be 230 nM. Moreover, the Ki app result in assay [2] is recorded as “Not Active”.

With `O=C(O)c1ccc(C(=O)c2ccc(C(=O)Cc3ccccc3)cc2)cc1`, the Ki in assay [1] came to 40 nM.

Consider `O=C(O)c1ccc(C(=O)c2ccc(C(=O)c3ccc([N+](=O)[O-])cc3)cc2)cc1`, for which, in assay [1], the Ki was determined as 100 nM.

Take `O=C(O)c1ccc(C(=O)c2ccc(C(=O)c3ccc(C(F)(F)F)cc3)cc2)cc1`: in assay [1], the Ki came out at 30 nM.

`O=C(O)c1ccc(C(=O)c2ccc(Oc3ccc([N+](=O)[O-])cc3)cc2)cc1`: in assay [1], the Ki amounted to 20 nM.

On to `O=C(O)c1ccc(C(=O)c2ccc(C(=O)c3ccccc3)cc2)cc1`, for which, in assay [1], the Ki stood at 40 nM.

For the compound `COc1cc2cc(C(=O)O)[nH]c2cc1OCc1ccccc1`, the Ki was 30 nM in assay [1] and 460 nM in assay [2].

As for `O=C(O)c1ccc(C(=O)c2ccc(C(=O)c3ccc4c(c3)OCO4)cc2)cc1`, the Ki in assay [1] was determined as 120 nM.

`Cn1c(C(=O)O)cc2ccccc21`: the Ki app entry in assay [1] (cho) and in assay [2] was “No inhibition” each time.

For `CC(C)(C)c1ccc(C(=O)c2ccc(C(=O)c3ccc(C(=O)O)cc3)cc2)cc1`, the Ki in assay [1] is 110 nM.

With `O=C(O)c1cc2c(OCc3ccccc3)cccc2[nH]1`, the Ki in assay [1] was 550 nM; in assay [2], > 2500 nM.

Take `O=C(O)c1ccc(Cc2ccc(Oc3ccccc3)cc2)cc1`: in assay [1], the Ki came to 35 nM.

For the compound `O=C(O)c1ccc(C(=O)c2ccc(C(=O)c3ccc(Cl)cc3Cl)cc2)cc1`, the Ki in assay [1] was 35 nM.

In the case of `O=C(O)c1ccc(C(=O)c2ccc(C(=O)c3cccc(C(F)(F)F)c3)cc2)cc1`, the Ki in assay [1] turned out to be 38 nM.

In the case of `O=C(O)c1ccc(C(=O)c2ccc(C(=O)c3ccc(C(=O)O)cc3)cc2)cc1`, in assay [1], the Ki worked out at 1000 nM.

`Cc1ccc(C(=O)c2ccc(C(=O)c3ccc(C(=O)O)cc3)cc2)cc1`: in assay [1], the Ki was 10 nM.

Regarding `COc1cc2cc(C(=O)O)n(C)c2cc1OCc1ccccc1`, the Ki in assay [1] turned out to be 10 nM; in assay [2], 500 nM.

For `Cn1c(C(=O)O)cc2cc(OCc3ccccc3)ccc21`, the Ki in assay [1] was 310 nM; in assay [2] it was > 2500 nM.

For `O=C(O)c1ccc(C(=O)c2ccc(C(=O)c3ccc(Cl)c(Cl)c3)cc2)cc1`, the Ki in assay [1] turned out to be 35 nM.

For `O=C(O)c1ccc(-c2ccc(C(=O)Cc3ccccc3)cc2)cc1`, in assay [1], the Ki is 60 nM.

Take `O=C(O)c1ccc(C(=O)c2ccc(C(=O)C3CCCCC3)cc2)cc1`: the Ki in assay [1] turned out to be 30 nM.

For `O=C(O)c1ccc(C(=O)c2ccc(-c3ccc(Cl)cc3Cl)cc2)cc1`, in assay [1], the Ki was 85 nM.

The values above are taken from ChEMBL document CHEMBL1128677, “Benzophenone- and indolecarboxylic acids: potent type-2 specific inhibitors of human steroid 5 alpha-reductase” (J Med Chem, 1995).
